What was measured:
Rattus norvegicus [1] = species: Rattus norvegicus; experiment: Biodistribution of radioactivity in rat striatum upon Tail-Vein injection of [11C]-labeled compound after 15 min; assay type: ADME, organism-based; details: in vivo, iv, 0.25 h
Rattus norvegicus [2] = species: Rattus norvegicus; experiment: Biodistribution of radioactivity in rat thalamus upon Tail-Vein injection of [11C]-labeled compound after 60 min; assay type: ADME, organism-based; details: in vivo, iv, 1 h
Rattus norvegicus [3] = species: Rattus norvegicus; experiment: Biodistribution of radioactivity in rat hypothalamus upon Tail-Vein injection of [11C]-labeled compound after 60 min; assay type: ADME, organism-based; details: in vivo, iv, 1 h
Rattus norvegicus [4] = species: Rattus norvegicus; experiment: Biodistribution of radioactivity in rat cortex upon Tail-Vein injection of [11C]-labeled compound after 30 min; assay type: ADME, organism-based; details: in vivo, iv, 0.5 h
[5] = target: Sodium-dependent dopamine transporter (Homo sapiens, UniProt Q01959); experiment: In vitro binding affinity on cloned Dopamine transporter
Outline: (§1)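 Competition binding in triplicate on membranes from cloned human transporters. Radioligands: SERT [3H]paroxetine 0.2 nM with 10.3 µg protein, NET [3H]nisoxetine 1.0 nM with 16.9 µg, DAT [3H]WIN 35,428 1.0 nM with 6.2 µg. Buffer 50 mM Tris-Cl pH 7.4 with 150 mM NaCl/5 mM KCl (SERT, NET) or 100 mM NaCl (DAT). Incubated 40 min at 37 °C, then filtered on PEI-soaked GF/B filters. Nonspecific binding set with duloxetine 1 µM (SERT), desipramine 10 µM (NET) or nomifensine 10 µM (DAT). IC50 from nonlinear fit; Ki by Cheng-Prusoff.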

Rattus norvegicus [6] = species: Rattus norvegicus; experiment: Biodistribution of radioactivity in rat blood upon Tail-Vein injection of [11C]-labeled compound after 60 min; assay type: ADME, organism-based; details: in vivo, iv, 1 h
Rattus norvegicus [7] = species: Rattus norvegicus; experiment: Biodistribution of radioactivity in rat hypothalamus upon Tail-Vein injection of [11C]-labeled compound after 5 min; assay type: ADME, organism-based; details: in vivo, iv
Rattus norvegicus [8] = species: Rattus norvegicus; experiment: Biodistribution of radioactivity in rat cortex upon Tail-Vein injection of [11C]-labeled compound after 5 min; assay type: ADME, organism-based; details: in vivo, iv
Rattus norvegicus [9] = species: Rattus norvegicus; experiment: Biodistribution of radioactivity in rat striatum upon Tail-Vein injection of [11C]-labeled compound after 5 min; assay type: ADME, organism-based; details: in vivo, iv
Rattus norvegicus [10] = species: Rattus norvegicus; experiment: Biodistribution of radioactivity in rat cerebellum upon Tail-Vein injection of [11C]-labeled compound after 15 min; assay type: ADME, organism-based; details: in vivo, iv, 0.25 h
Rattus norvegicus [11] = species: Rattus norvegicus; experiment: Biodistribution of radioactivity in rat hippocampus upon Tail-Vein injection of [11C]-labeled compound after 5 min; assay type: ADME, organism-based; details: in vivo, iv
Rattus norvegicus [12] = species: Rattus norvegicus; experiment: Biodistribution of radioactivity in rat thalamus upon Tail-Vein injection of [11C]-labeled compound after 5 min; assay type: ADME, organism-based; details: in vivo, iv
[13] = Half-life of washout rate of radioactivity from the cerebellum.; assay type: ADME, tissue-based
Outline: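 Rats received the 11C tracer by tail vein (3-30 MBq, 350-450 ng, buffered saline), 3 per time point. Cerebellar radioactivity (%ID/g) was followed over time after injection, and the half-life of its washout was derived from that time course.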

Rattus norvegicus [14] = species: Rattus norvegicus; experiment: Biodistribution of radioactivity in rat cerebellum upon Tail-Vein injection of [11C]-labeled compound after 5 min; assay type: ADME, organism-based; details: in vivo, iv
[15] = target: Sodium-dependent noradrenaline transporter (Homo sapiens, UniProt P23975); experiment: In vitro binding affinity on cloned Norepinephrine transporter
Outline: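 Competition binding in triplicate on membranes from cloned human transporters. Buffer 50 mM Tris-Cl pH 7.4 with 150 mM NaCl/5 mM KCl (SERT, NET) or 100 mM NaCl (DAT). Incubated 40 min at 37 °C, then filtered on PEI-soaked GF/B filters. Nonspecific binding set with duloxetine 1 µM (SERT), desipramine 10 µM (NET) or nomifensine 10 µM (DAT). IC50 from nonlinear fit; Ki by Cheng-Prusoff.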

Rattus norvegicus [16] = species: Rattus norvegicus; experiment: Biodistribution of radioactivity in rat hippocampus upon Tail-Vein injection of [11C]-labeled compound after 15 min; assay type: ADME, organism-based; details: in vivo, iv, 0.25 h
Rattus norvegicus [17] = species: Rattus norvegicus; experiment: Biodistribution of radioactivity in rat blood upon Tail-Vein injection of [11C]-labeled compound after 30 min upon; assay type: ADME, organism-based; details: in vivo, iv, 0.5 h
Rattus norvegicus [18] = species: Rattus norvegicus; experiment: Biodistribution of radioactivity in rat blood upon Tail-Vein injection of [11C]-labeled compound after 15 min; assay type: ADME, organism-based; details: in vivo, iv, 0.25 h
Rattus norvegicus [19] = species: Rattus norvegicus; experiment: Biodistribution of radioactivity in rat hypothalamus upon Tail-Vein injection of [11C]-labeled compound after 30 min; assay type: ADME, organism-based; details: in vivo, iv, 0.5 h
Rattus norvegicus [20] = species: Rattus norvegicus; experiment: Biodistribution of radioactivity in rat hippocampus upon Tail-Vein injection of [11C]-labeled compound after 30 min; assay type: ADME, organism-based; details: in vivo, iv, 0.5 h
Rattus norvegicus [21] = species: Rattus norvegicus; experiment: Biodistribution of radioactivity in rat cortex upon Tail-Vein injection of [11C]-labeled compound after 15 min; assay type: ADME, organism-based; details: in vivo, iv, 0.25 h
Rattus norvegicus [22] = species: Rattus norvegicus; experiment: Biodistribution of radioactivity in rat striatum upon Tail-Vein injection of [11C]-labeled compound after 60 min; assay type: ADME, organism-based; details: in vivo, iv, 1 h
Rattus norvegicus [23] = species: Rattus norvegicus; experiment: Biodistribution of radioactivity in rat hippocampus upon Tail-Vein injection of [11C]-labeled compound after 60 min; assay type: ADME, organism-based; details: in vivo, iv, 1 h
[24] = target: Sodium-dependent serotonin transporter (Homo sapiens, UniProt P31645); experiment: In vitro binding affinity on cloned Serotonin transporter; outline: as §1
Rattus norvegicus [25] = species: Rattus norvegicus; experiment: Biodistribution of radioactivity in rat striatum upon Tail-Vein injection of [11C]-labeled compound after 30 min; assay type: ADME, organism-based; details: in vivo, iv, 0.5 h
[26] = Log P at pH 7.4; assay type: physicochemical; details: buffer
Outline: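 Partition of the radiolabelled compound between 1-octanol and 0.02 M phosphate buffer at pH 7.4.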

Rattus norvegicus [27] = species: Rattus norvegicus; experiment: Biodistribution of radioactivity in rat blood upon Tail-Vein injection of [11C]-labeled compound after 5 min; assay type: ADME, organism-based; details: in vivo, iv
Rattus norvegicus [28] = species: Rattus norvegicus; experiment: Biodistribution of radioactivity in rat thalamus upon Tail-Vein injection of [11C]-labeled compound after 15 min; assay type: ADME, organism-based; details: in vivo, iv, 0.25 h
Rattus norvegicus [29] = species: Rattus norvegicus; experiment: Biodistribution of radioactivity in rat cortex upon Tail-Vein injection of [11C]-labeled compound after 60 min; assay type: ADME, organism-based; details: in vivo, iv, 1 h
Rattus norvegicus [30] = species: Rattus norvegicus; experiment: Biodistribution of radioactivity in rat cerebellum upon Tail-Vein injection of [11C]-labeled compound after 30 min; assay type: ADME, organism-based; details: in vivo, iv, 0.5 h
Rattus norvegicus [31] = species: Rattus norvegicus; experiment: Biodistribution of radioactivity in rat thalamus upon Tail-Vein injection of [11C]-labeled compound after 30 min; assay type: ADME, organism-based; details: in vivo, iv, 0.5 h
Rattus norvegicus [32] = species: Rattus norvegicus; experiment: Biodistribution of radioactivity in rat hypothalamus upon Tail-Vein injection of [11C]-labeled compound after 15 min; assay type: ADME, organism-based; details: in vivo, iv, 0.25 h
Rattus norvegicus [33] = species: Rattus norvegicus; experiment: Biodistribution of radioactivity in rat cerebellum upon Tail-Vein injection of [11C]-labeled compound after 60 min; assay type: ADME, organism-based; details: in vivo, iv, 1 h
Rattus norvegicus [34] = species: Rattus norvegicus; experiment: Biodistribution of radioactivity in rat cortex upon Tail-Vein injection of [11C]-labeled compound after 45 min; assay type: ADME, organism-based; details: in vivo, iv, 0.75 h
Rattus norvegicus [35] = species: Rattus norvegicus; experiment: Biodistribution of radioactivity in rat hypothalamus upon Tail-Vein injection of [11C]-labeled compound after 45 min; assay type: ADME, organism-based; details: in vivo, iv, 0.75 h
Rattus norvegicus [36] = species: Rattus norvegicus; experiment: Biodistribution of radioactivity in rat thalamus upon Tail-Vein injection of [11C]-labeled compound after 45 min; assay type: ADME, organism-based; details: in vivo, iv, 0.75 h
Rattus norvegicus [37] = species: Rattus norvegicus; experiment: Biodistribution of radioactivity in rat hippocampus upon Tail-Vein injection of [11C]-labeled compound after 45 min; assay type: ADME, organism-based; details: in vivo, iv, 0.75 h
Rattus norvegicus [38] = species: Rattus norvegicus; experiment: Biodistribution of radioactivity in rat blood upon Tail-Vein injection of [11C]-labeled compound after 45 min; assay type: ADME, organism-based; details: in vivo, iv, 0.75 h
Rattus norvegicus [39] = species: Rattus norvegicus; experiment: Biodistribution of radioactivity in rat cerebellum upon Tail-Vein injection of [11C]-labeled compound after 45 min; assay type: ADME, organism-based; details: in vivo, iv, 0.75 h
Rattus norvegicus [40] = species: Rattus norvegicus; experiment: Biodistribution of radioactivity in rat striatum upon Tail-Vein injection of [11C]-labeled compound after 45 min; assay type: ADME, organism-based; details: in vivo, iv, 0.75 h
Rattus norvegicus [41] = species: Rattus norvegicus; experiment: Biodistribution of radioactivity in rat blood upon Tail-Vein injection of [11C]-labeled compound after 30 min; assay type: ADME, organism-based; details: in vivo, iv, 0.5 h

Sequence of Sodium-dependent dopamine transporter (Q01959 whole entry): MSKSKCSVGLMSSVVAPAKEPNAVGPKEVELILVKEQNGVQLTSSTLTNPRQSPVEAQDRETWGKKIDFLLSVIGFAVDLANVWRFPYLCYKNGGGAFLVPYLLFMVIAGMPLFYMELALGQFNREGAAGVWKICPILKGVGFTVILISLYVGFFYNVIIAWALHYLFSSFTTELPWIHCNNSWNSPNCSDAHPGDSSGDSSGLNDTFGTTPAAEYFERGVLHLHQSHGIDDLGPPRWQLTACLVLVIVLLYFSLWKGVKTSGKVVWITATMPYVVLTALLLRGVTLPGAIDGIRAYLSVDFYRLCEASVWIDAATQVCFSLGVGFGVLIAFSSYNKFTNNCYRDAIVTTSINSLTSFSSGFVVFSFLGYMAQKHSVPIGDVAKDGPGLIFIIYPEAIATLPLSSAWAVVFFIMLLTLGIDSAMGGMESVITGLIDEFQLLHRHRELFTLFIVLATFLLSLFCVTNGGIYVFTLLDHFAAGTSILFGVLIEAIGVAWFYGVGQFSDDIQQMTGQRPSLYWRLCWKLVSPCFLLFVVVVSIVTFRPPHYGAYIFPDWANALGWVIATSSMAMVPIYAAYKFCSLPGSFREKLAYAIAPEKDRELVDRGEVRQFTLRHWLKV
Sequence of Sodium-dependent serotonin transporter (P31645 whole entry): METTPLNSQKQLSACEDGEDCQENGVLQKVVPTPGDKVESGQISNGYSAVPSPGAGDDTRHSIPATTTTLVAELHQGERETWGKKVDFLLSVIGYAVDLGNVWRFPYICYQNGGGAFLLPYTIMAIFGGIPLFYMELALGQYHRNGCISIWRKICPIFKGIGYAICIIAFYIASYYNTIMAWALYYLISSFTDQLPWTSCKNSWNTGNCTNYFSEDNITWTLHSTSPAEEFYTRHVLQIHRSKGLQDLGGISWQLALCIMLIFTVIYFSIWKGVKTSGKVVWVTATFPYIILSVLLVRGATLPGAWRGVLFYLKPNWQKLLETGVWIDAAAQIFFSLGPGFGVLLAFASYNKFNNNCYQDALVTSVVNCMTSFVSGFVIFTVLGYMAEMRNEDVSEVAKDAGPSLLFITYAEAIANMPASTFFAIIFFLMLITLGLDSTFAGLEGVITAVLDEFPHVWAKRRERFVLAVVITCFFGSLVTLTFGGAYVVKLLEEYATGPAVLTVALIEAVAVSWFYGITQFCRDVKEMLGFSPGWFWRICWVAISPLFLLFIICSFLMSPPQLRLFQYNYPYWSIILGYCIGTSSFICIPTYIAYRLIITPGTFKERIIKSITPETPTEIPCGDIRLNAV
Sequence of Sodium-dependent noradrenaline transporter (P23975 whole entry): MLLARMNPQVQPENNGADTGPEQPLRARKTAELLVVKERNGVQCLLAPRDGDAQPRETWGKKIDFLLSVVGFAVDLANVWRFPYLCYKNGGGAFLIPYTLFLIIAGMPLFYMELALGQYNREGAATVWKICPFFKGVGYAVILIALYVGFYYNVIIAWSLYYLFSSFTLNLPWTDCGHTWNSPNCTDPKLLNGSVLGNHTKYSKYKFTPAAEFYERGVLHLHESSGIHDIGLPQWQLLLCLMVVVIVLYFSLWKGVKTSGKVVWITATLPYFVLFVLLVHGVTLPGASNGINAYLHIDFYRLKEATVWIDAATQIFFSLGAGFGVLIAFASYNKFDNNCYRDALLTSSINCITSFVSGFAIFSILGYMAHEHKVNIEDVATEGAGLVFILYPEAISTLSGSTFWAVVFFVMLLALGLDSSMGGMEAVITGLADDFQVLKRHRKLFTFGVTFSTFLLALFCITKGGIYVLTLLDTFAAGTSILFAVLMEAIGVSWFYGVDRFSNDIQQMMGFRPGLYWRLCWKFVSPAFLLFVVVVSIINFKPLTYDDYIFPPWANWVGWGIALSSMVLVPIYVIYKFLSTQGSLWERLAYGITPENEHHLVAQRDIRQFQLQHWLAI

| ID/g (Rattus norvegicus [1]) [%] | ID/g (Rattus norvegicus [2]) [%] | ID/g (Rattus norvegicus [3]) [%] | ID/g (Rattus norvegicus [4]) [%] | Ki [5] [nM] | ID/g (Rattus norvegicus [6]) [%] | ID/g (Rattus norvegicus [7]) [%] | ID/g (Rattus norvegicus [8]) [%] | ID/g (Rattus norvegicus [9]) [%] | ID/g (Rattus norvegicus [10]) [%] | ID/g (Rattus norvegicus [11]) [%] | ID/g (Rattus norvegicus [12]) [%] | T1/2 [13] [min] | ID/g (Rattus norvegicus [14]) [%] | ID/g (Rattus norvegicus [16]) [%] | ID/g (Rattus norvegicus [18]) [%] | ID/g (Rattus norvegicus [19]) [%] | ID/g (Rattus norvegicus [20]) [%] | ID/g (Rattus norvegicus [21]) [%] | ID/g (Rattus norvegicus [22]) [%] | also measured | Structure (SMILES) |
| --- | --- | --- | --- | --- | --- | --- | --- | --- | --- | --- | --- | --- | --- | --- | --- | --- | --- | --- | --- | --- | --- |
| 1.34 | 1.24 | 1.19 | 1.14 | 115 | 0.08 | 1.36 | 1.39 | 1.36 | 0.75 | 1.06 | 1.43 | 25.4 | 1.03 | 1.12 | 0.28 | 1.47 | 1.04 | 1.33 | 0.79 | Ki [15]: 230 nM; ID/g (Rattus norvegicus [17]): 0.14%; ID/g (Rattus norvegicus [23]): 0.74%; Ki [24]: 0.27 nM; ID/g (Rattus norvegicus [25]): 1.17%; logD ([26]; read-out: logD): 3.55; ID/g (Rattus norvegicus [27]): 0.39%; ID/g (Rattus norvegicus [28]): 1.54%; ID/g (Rattus norvegicus [29]): 0.73%; ID/g (Rattus norvegicus [30]): 0.47%; ID/g (Rattus norvegicus [31]): 1.65%; ID/g (Rattus norvegicus [32]): 1.48%; ID/g (Rattus norvegicus [33]): 0.23% | CN(C)Cc1ccccc1Sc1ccc(Cl)cc1N |
| 1.24 | 0.49 | 0.62 | 0.74 | 1420 | 0.06 | 1.25 | 1.46 | 1.24 | 0.54 | 1.13 | 1.15 | 15.6 | 0.76 | 1.06 | 0.31 | 1.02 | 0.72 | 1.29 | 0.35 | ID/g (Rattus norvegicus [34]): 0.48%; ID/g (Rattus norvegicus [35]): 0.8%; ID/g (Rattus norvegicus [36]): 0.64%; ID/g (Rattus norvegicus [37]): 0.49%; ID/g (Rattus norvegicus [38]): 0.1%; ID/g (Rattus norvegicus [39]): 0.13%; ID/g (Rattus norvegicus [40]): 0.55%; ID/g (Rattus norvegicus [23]): 0.35%; Ki [24]: 1.1 nM; ID/g (Rattus norvegicus [25]): 0.77%; logD [26]: 2.707; ID/g (Rattus norvegicus [27]): 0.58%; ID/g (Rattus norvegicus [28]): 1.21%; ID/g (Rattus norvegicus [29]): 0.32%; ID/g (Rattus norvegicus [30]): 0.27%; ID/g (Rattus norvegicus [31]): 0.8%; ID/g (Rattus norvegicus [32]): 1.39%; ID/g (Rattus norvegicus [41]): 0.22%; ID/g (Rattus norvegicus [33]): 0.07% | CN(C)Cc1ccccc1Sc1ccc(C#N)cc1N [DASB] |

Reference: ChEMBL document CHEMBL1133614, “Novel radiotracers for imaging the serotonin transporter by positron emission tomography: synthesis, radiosynthesis, and in vitro and ex vivo evaluation of (11)C-labeled 2-(phenylthio)araalkylamines” (J Med Chem, 2000)
